The values that follow come from ChEMBL document CHEMBL1123881, “Synthesis and antiarrhythmic activity of new 3-[2-(omega-aminoalkoxy)phenoxy]-4-phenyl-3-buten-2-ones and related compounds” (J Med Chem, 1987).

In brackets after ≈: the same amount, converted by molar mass.

Series [1] is described as follows: The compound was tested for acute toxicity when given intraperitoneally in mouse. In kind it is organism-based. To be noted: in vivo, ip. The method in brief: (§1)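 Albino CF1 mice of both sexes, 18-20 g, dosed intraperitoneally; survivors observed for 1 week; ten mice per dose. LD50 derived by probit method, confidence limits at p = 0.05.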
The species entered for the next series is Oryctolagus cuniculus. Nature of the series: Tested in vitro for antiarrhythmic activity in isolated rabbit atria. The series is classed as functional. To be noted: Heart. In short, it runs like this:
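Atria from New Zealand rabbits in oxygenated Ringer-Locke at 29 °C, paced with 10-ms, 10-V rectangular pulses at rising frequency to find the maximum driven frequency. This was remeasured before and 10, 15 and 20 min after drug addition. Dose-response curves on the same tissue, repeated 3-5 times. EC values by probit.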

Series [2] relates to Rattus norvegicus. Briefly: Antiarrhythmic activity ( protection against CaCl2 induced ventricular fibrillation ) in anesthetized rat administered intravenously. In kind it is functional. To be noted: Heart, iv. The method in brief:
(§2)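 Sprague-Dawley albino rats, 180-200 g, conscious or urethane-anesthetized (2.8 g/kg sc). Compound given via caudal or portal vein 2 min, or orally 60 min, before rapid iv 8% CaCl2 at 1 mL/kg. Lead II ECG monitored for fibrillation within 10 min. Five to ten rats per dose.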

Series [3] can be described thus: The compound was tested for acute toxicity when given intravenously in rat. The series is classed as organism-based. To be noted: in vivo, iv. The method in brief: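 Sprague-Dawley rats of both sexes, 120-140 g, dosed intravenously; survivors observed for 1 week. LD50 derived by probit method, confidence limits at p = 0.05.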
Series [4] can be described thus: The compound was tested for acute toxicity when given intraperitoneally in mouse. The series is classed as organism-based. To be noted: in vivo, ip. In short, it runs like this:
as §1

The test system of series [5] is Canis familiaris. Nature of the series: The compound was tested for antiarrhythmic activity in infarcted conscious dog through iv(ear or caudal vein). In kind it is functional. To be noted: Canis lupus familiaris, Heart. In short, it runs like this: (§3)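 Beagle dogs of both sexes, 10-14 kg, coronary ligature under pentobarbital (30 mg/kg iv) with artificial ventilation. Next day, dogs without spontaneous arrhythmia get epinephrine 2-10 µg/kg iv (ear vein). Compound then given iv. ECG at 5-180 min, with epinephrine re-challenge at each time. Maximal ectopic beats/min counted before and after each dose, in 2-4 dogs.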

The subject of series [6] is Canis familiaris. Briefly: Antiarrhythmic activity ( protection against epinephrine induced ventricular fibrillation ) in post infarcted conscious dog administered iv(ear or caudal vein). In kind it is functional. To be noted: Canis lupus familiaris, Heart.
Series [7] concerns Mus musculus. Nature of the series: Antiarrhythmic activity ( protection against aconitine induced initial arrhythmia ) in anesthetized mouse administered perorally. To be noted: Heart, po. In kind it is functional. The method in brief:
(§4)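 Albino CF1 mice of both sexes, 20-22 g, pentobarbital-anesthetized (60 mg/kg ip), lead II ECG. Dosing iv (caudal vein) 2 min or orally 60 min before aconitine infusion, 8 µg/mL at 0.32 mL/min for 3 min. ECG read every 10 s. Endpoint is time to initial arrhythmia and to ventricular tachycardia. Ten mice per dose; probit analysis.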

In series [8] the test system is Mus musculus. Nature of the series: Antiarrhythmic activity ( protection against aconitine induced initial arrhythmia ) in anesthetized mouse administered through iv(ear or caudal vein). In kind it is functional. To be noted: Heart. In short, it runs like this: as §4
In series [9] the test system is Mus musculus. Briefly: Antiarrhythmic activity ( protection against aconitine induced ventricular tachycardia) in anesthetized mouse administered perorally. The series is classed as functional. To be noted: Heart, po. In short, it runs like this:
as §4

For series [10], the system named is Rattus norvegicus. Briefly: Activity on heart rate in anesthetized rat when induced through femoral vein (iv), at 5 mg/kg. In kind it is functional. In short, it runs like this: (§5)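 Heart rate in anesthetized rats, given iv (femoral vein) or into the portal vein. Rate recorded a few seconds before drug administration.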
Series [11] concerns Rattus norvegicus. Briefly: The compound was tested for activity on heart rate in anesthetized rat when induced through portal vein (ipv),at 14 mg/kg. In kind it is functional. The method in brief: as §5
Series [12] relates to Rattus norvegicus. Nature of the series: The compound was tested for blood electrolyte K+ in rat serum when induced through femoral vein (iv),at 20 mg/kg. In kind it is functional. In short, it runs like this: (§6)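 Sprague-Dawley rats of both sexes, 140-150 g. Serum K+ measured by flame photometry 1 h after iv dosing. Five rats per dose.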
The subject of series [13] is Rattus norvegicus. Nature of the series: Antiarrhythmic activity ( protection against CaCl2 induced ventricular fibrillation ) in conscious rat administered intravenously. The series is classed as functional. To be noted: Heart, iv. In short, it runs like this: as §2
Series [14] concerns Rattus norvegicus. Briefly: Antiarrhythmic activity ( protection against CaCl2 induced ventricular fibrillation ) in conscious rat administered orally (po). To be noted: Heart. In kind it is functional. The method in brief:
as §2

Series [15] has as its system Rattus norvegicus. Briefly: Antiarrhythmic activity (protection against CaCl2 induced ventricular fibrillation) in anesthetized rat administered through portal vein (ipv). The series is classed as functional. To be noted: Heart. In short, it runs like this:
as §2

Series [16] has as its system Mus musculus. Nature of the series: Antiarrhythmic activity ( protection against aconitine induced ventricular tachycardia) in anesthetized mouse administered through iv(ear or caudal vein). The series is classed as functional. To be noted: Heart. The method in brief:
as §4

For series [17], the system named is Canis familiaris. Briefly: The compound was tested for antiarrhythmic activity in infarcted conscious dog through iv. The series is classed as functional. To be noted: Canis lupus familiaris, Heart. In short, it runs like this:
as §3

The test system of series [18] is Canis familiaris. Briefly: Antiarrhythmic activity ( protection against epinephrine induced ventricular fibrillation ) in post infarcted conscious dog administered iv. The series is classed as functional. To be noted: Canis lupus familiaris, Heart.
Series [19] concerns Mus musculus. Nature of the series: Antiarrhythmic activity (protection against aconitine induced initial arrhythmia) in anesthetized mouse administered through iv. The series is classed as functional. To be noted: Heart. In short, it runs like this: as §4
Series [20] deals with Mus musculus. Nature of the series: Antiarrhythmic activity (protection against aconitine induced ventricular tachycardia) in anesthetized mouse administered through iv. To be noted: Heart. In kind it is functional. In short, it runs like this:
as §4

In series [21] the test system is Rattus norvegicus. Nature of the series: The compound was tested for activity on heart rate in anesthetized rat when induced through femoral vein (iv) at a dose of 1 mg/kg. In kind it is functional. The method in brief:
as §5

For series [22], the system named is Rattus norvegicus. Nature of the series: The compound was tested for blood electrolyte K+ in rat serum when induced through femoral vein (iv) at a dose of 5 mg/kg. The series is classed as functional. The method in brief:
as §6

In series [23] the test system is Rattus norvegicus. Briefly: The compound was tested for activity on heart rate in anesthetized rat when induced through portal vein (ipv) at a dose of 2 mg/kg. The series is classed as functional. The method in brief: as §5
The species entered for series [24] is Mus musculus. Nature of the series: The compound was tested for effective concentration (intradermal injection) that caused local anesthesia in 50% of mice by tail-clip method. The series is classed as functional, organism-based.

As to `CC(=O)/C(=C\c1ccccc1)Oc1ccccc1OCCCN1CCCCC1`, the LD50 in series [1] amounted to 62 mg/kg; in series [3], 6.5 mg/kg. Besides, the EC30 in the series filed under Oryctolagus cuniculus is 1.6 µg/mL (≈ 4.22 µM). The ED50 in the series on Rattus norvegicus [2] was 0.2 mg/kg.
The molecule `CCN(CC)CCOc1ccccc1OC(Cc1ccccc1)C(C)O` (stereo not drawn) showed an LD50 in series [4] of 85 mg/kg. In the series listed under Oryctolagus cuniculus, this molecule had an EC30 of 2.5 µg/mL (≈ 6.99 µM). Further, the median effective dose (ED50) with Rattus norvegicus [2] was 1 mg/kg.
In the case of `CCN(CC)CCOc1ccccc1OC(Cc1ccccc1)C(C)=O` (stereo not drawn), the LD50 in series [4] was 92 mg/kg; in [3] it was 11.7 mg/kg. The same molecule returned an EC30 in the series listed under Oryctolagus cuniculus of 10 µg/mL (≈ 28.1 µM). In the series with Rattus norvegicus [2], the ED50 is 0.75 mg/kg.
In [1], `CC(=O)/C(=C\c1ccccc1)Oc1ccc(OCC(C)N(C)C)cc1` (stereo not drawn) displayed an LD50 of 100 mg/kg. Also, the EC30 in the series listed under Oryctolagus cuniculus amounted to 3.5 µg/mL (≈ 10.3 µM). In the series with Rattus norvegicus [2], this molecule returned an ED50 of 3 mg/kg.
For `CCN(CC)CCOc1ccc(O/C(=C/c2ccccc2)C(C)=O)cc1`, in that order: 163 mg/kg, 3 µg/mL (≈ 8.49 µM) and 2 mg/kg.
Take `CC(=O)/C(=C\c1ccccc1)Oc1ccccc1OCC(O)CNC(C)(C)C` (stereo not drawn): the LD50 in series [1] is 80 mg/kg; in series [3], 17 mg/kg. The molecule also displayed an EC30 in the series listed under Oryctolagus cuniculus of 0.51 µg/mL (≈ 1.33 µM).
On to `CC(=O)/C(=C\c1ccccc1)Oc1ccccc1OCCN(C(C)C)C(C)C`, for which the values for the LD50 in [4] and in series [3] were 125 mg/kg and 10.1 mg/kg, respectively. In the series listed under Oryctolagus cuniculus, the EC30 was found to be 1 µg/mL (≈ 2.62 µM). Besides, in the series with Rattus norvegicus [2], the ED50 was 0.5 mg/kg.
On to `CC(=O)/C(=C\c1ccccc1)Oc1ccccc1OCCN1CCCCC1`, for which the LD50 in [4] came out at 63 mg/kg; in series [3], 11.2 mg/kg. This molecule also came in with an EC30 in the series filed under Oryctolagus cuniculus of 3 µg/mL (≈ 8.21 µM).
For `CC(=O)/C(=C\c1ccccc1)Oc1cc(Cl)ccc1OCCN(C(C)C)C(C)C`, the LD50 in [1] came to 165 mg/kg. Besides, in the series filed under Oryctolagus cuniculus, the EC30 was 2 µg/mL (≈ 4.81 µM). This molecule returned an ED50 in the series with Rattus norvegicus [2] of 0.62 mg/kg.
Take `C/C=C(/Oc1ccccc1OCCN(CC)CC)C(C)=O`: the LD50 in series [1] worked out at 80 mg/kg. Besides, the 30% effect concentration (EC30) in the series listed under Oryctolagus cuniculus was 5 µg/mL (≈ 17.2 µM). For the same molecule, the ED50 with Rattus norvegicus [2] came out at 3 mg/kg.
The molecule `CC(=O)/C(=C\c1ccccc1)Oc1ccccc1OCC(O)CN1CCN(C)CC1` (stereo not drawn) yielded an LD50 in [1] of 175 mg/kg. This molecule also registered an EC30 in the series filed under Oryctolagus cuniculus of 10 µg/mL (≈ 24.4 µM). The same molecule showed an ED50 in the series on Rattus norvegicus [2] of 7.5 mg/kg.
Taken in the same sequence, the figures for `CCN(CC)CCOc1ccc(Cl)cc1O/C(=C/c1ccccc1)C(C)=O` were 170 mg/kg, 2 µg/mL (≈ 5.16 µM) and 0.6 mg/kg.
In the case of `CCN(CC)CCNC(=O)c1ccc(N)cc1` [PROCAINAMIDE], the median lethal dose (LD50) in series [4] came to 312 mg/kg; in series [3], 121 mg/kg. In the series listed under Oryctolagus cuniculus, it took 45.8 µg/mL (≈ 195 µM) to reach the 30% level (EC30). Moreover, the ED50 with Rattus norvegicus [2] came out at 48.1 mg/kg.
Consider `C=C[C@H]1CN2CC[C@H]1C[C@@H]2[C@@H](O)c1ccnc2ccc(OC)cc12` [QUINIDINE], for which the ED50 was found to be 5.5 mg/kg in the series on Canis familiaris [5]; 1 mg/kg with Canis familiaris [6]; 122 mg/kg with Mus musculus [7]; 15.2 mg/kg in the series with Mus musculus [8]; 158 mg/kg with Mus musculus [9]; 3.2 mg/kg with Rattus norvegicus [13]. Further, the median effective dose (ED50) worked out at 47.7 mg/kg with Rattus norvegicus [14], 13.5 mg/kg in the series on Rattus norvegicus [15] and 14 mg/kg in the series with Mus musculus [16]. Moreover, the Activity in the series with Rattus norvegicus [10] is given as -30%; in the series with Rattus norvegicus [11], -36%; with Rattus norvegicus [12] it was 3%. Besides, the 30% effect level in the series listed under Oryctolagus cuniculus (EC30) was put at 3.9 µg/mL (≈ 12 µM).
As to `CCN(CC)CCOc1ccccc1O/C(=C/c1ccccc1)C(C)=O` [ZOCAINONE], the median effective dose (ED50) came to 2 mg/kg with Canis familiaris [17]; 2 mg/kg with Canis familiaris [18]; 132 mg/kg in the series on Mus musculus [7]; 149 mg/kg with Mus musculus [9]; 7.5 mg/kg with Mus musculus [19]; 11 mg/kg with Mus musculus [20]. The ED50 in the series with Rattus norvegicus [2] is 0.46 mg/kg; in the series with Rattus norvegicus [13], 0.88 mg/kg; in the series with Rattus norvegicus [14], 13.6 mg/kg; with Rattus norvegicus [15], 2.3 mg/kg. The results for the median lethal dose (LD50) in [1] and in [3] were 72 mg/kg and 8.9 mg/kg, respectively. The 30% effect level in the series listed under Oryctolagus cuniculus (EC30) was put at 0.7 µg/mL (≈ 1.98 µM). For the same molecule, the values for the Activity with Rattus norvegicus [21], in the series with Rattus norvegicus [22] and with Rattus norvegicus [23] were -15%, 12% and -1%, respectively. Besides, in the series filed under Mus musculus [24], the EC50 stood at 0.01 µg/mL (≈ 0.0283 µM).

The term LD50 denotes the dose expected to kill half of the subjects tested. The low end stands for greater toxicity, the high end for lower toxicity. A word on the EC30: it is the point of the concentration-response curve where the effect stands at 30%. Read a low EC30 as greater potency. What is called ED50 is the dose at which the effect has come halfway, by size or by number of responders. A word on the EC50: it is the concentration needed to bring the measured effect to its halfway point.
